Measured values as given in the array DNA melting data of Ke et al. (doi:10.1101/2024.01.08.574731).

What was measured:
[1] = folding enthalpy; higher = less favourable; fluorescence melt of hairpins on a sequencing array, two-state fit; details: sodium 0.088 M
In short: (§1)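 To match UV melts, fitted temperatures were raised by 9.35 °C. These fits were bootstrapped two-state models that gave melting temperature and folding enthalpy, combined by inverse variance over four replicates. The input was normalised Cy3 fluorescence of library hairpins with annealed Cy3 and quencher oligos on a sequenced MiSeq flow cell, imaged in 50 mM Na-HEPES pH 8.0, 25 mM NaCl in 2.5 °C steps up to 60 °C.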

[2] = melting temperature; fluorescence melt of hairpins on a sequencing array, two-state fit, raised by 9.35 °C to match UV melts; details: sodium 0.088 M
In short: as §1

Sequence	folding enthalpy [1]	Tm [2]
GATCCGATTACGGATC ((((((....))))))	-34.2 kcal/mol	58.4 °C
GATCCGCACTCGGATC ((((((....))))))	-41 kcal/mol	56.5 °C
GATCCGCAGTCGGATC ((((((....))))))	-35 kcal/mol	55.9 °C
GATCCGCCAACGGATC ((((((....))))))	-36 kcal/mol	57.7 °C
GATCCGCCGCGGATC ((((((...))))))	-40.5 kcal/mol	56.5 °C
GATCCGCCTACGGATC ((((((....))))))	-37.9 kcal/mol	59.6 °C
GATCCGCGAAAGCGATC (((.(((....))))))	-14 kcal/mol	44.6 °C
GATCCGCTAACGGATC ((((((....))))))	-37.2 kcal/mol	58.8 °C
GATCCGCTGACGGATC ((((((....))))))	-38 kcal/mol	60.7 °C
GATCCGCTGCCGGATC ((((((....))))))	-36.4 kcal/mol	57 °C
GATCCGCTTCGGATC ((((((...))))))	-39 kcal/mol	58.6 °C
GATCCGGAATCGGATC ((((((....))))))	-45.2 kcal/mol	62 °C
GATCCGGACACGGATC ((((((....))))))	-43.2 kcal/mol	66 °C
GATCCGGACCGGATC ((((((...))))))	-34.6 kcal/mol	57.3 °C
GATCCGGAGCGGATC ((((((...))))))	-33.3 kcal/mol	56.1 °C
GATCCGGCTTCGGATC ((((((....))))))	-39.8 kcal/mol	59.5 °C
GATCCGGGAAACTGGATC (((((.(....).)))))	-41.7 kcal/mol	52.1 °C
GATCCGGGACCGGATC ((((((....))))))	-44.4 kcal/mol	65.4 °C
GATCCGGGGACGGATC ((((((....))))))	-41.6 kcal/mol	61.9 °C
GATCCGGTAGCGGATC ((((((....))))))	-31.3 kcal/mol	64.2 °C
GATCCGGTTCCGGATC ((((((....))))))	-43 kcal/mol	62.7 °C
GATCCGGTTCGGATC ((((((...))))))	-31.5 kcal/mol	63.6 °C
GATCCGGTTGCGGATC ((((((....))))))	-40.3 kcal/mol	59.6 °C
GATCCGTAGACGGATC ((((((....))))))	-42.9 kcal/mol	58.2 °C

Sequence	folding enthalpy [1]	Tm [2]
GATCCGTCACGGATC ((((((...))))))	-34.7 kcal/mol	60.6 °C
GATCCGTCCACGGATC ((((((....))))))	-43 kcal/mol	64.1 °C
GATCCGTCGACGGATC ((((((....))))))	-48.8 kcal/mol	61.9 °C
GATCCGTCGCGGATC ((((((...))))))	-35.8 kcal/mol	59 °C
GATCCGTGAACGGATC ((((((....))))))	-33.1 kcal/mol	60.5 °C
GATCCGTGATCGGATC ((((((....))))))	-32.1 kcal/mol	58.6 °C
GATCCGTTAGCGGATC ((((((....))))))	-39.9 kcal/mol	60.8 °C
GATCCGTTCCGGATC ((((((...))))))	-46 kcal/mol	59.2 °C
GATCCTAAGGAGGATC ((((((....))))))	-25.2 kcal/mol	49.3 °C
GATCCTAATGAGGATC ((((((....))))))	-34.1 kcal/mol	50.5 °C
GATCCTACAAAGGATC ((((((....))))))	-36.3 kcal/mol	49.5 °C
GATCCTACCAGGATC ((((((...))))))	-39.6 kcal/mol	54.9 °C
GATCCTACGAAGGATC ((((((....))))))	-35.9 kcal/mol	50.3 °C
GATCCTACGCAGGATC ((((((....))))))	-35 kcal/mol	51.1 °C
GATCCTACGGAGGATC ((((((....))))))	-35 kcal/mol	50.9 °C
GATCCTACTCAGGATC ((((((....))))))	-32.3 kcal/mol	52 °C
GATCCTAGATAGGATC ((((((....))))))	-36.1 kcal/mol	50.8 °C
GATCCTATACAGGATC ((((((....))))))	-38.1 kcal/mol	52.4 °C
GATCCTATATAGGATC ((((((....))))))	-46.7 kcal/mol	52.3 °C
GATCCTATGAAGGATC ((((((....))))))	-34 kcal/mol	51 °C
GATCCTATGGAGGATC ((((((....))))))	-35.2 kcal/mol	50.6 °C
GATCCTATTCAGGATC ((((((....))))))	-44 kcal/mol	52.6 °C
GATCCTATTTAGGATC ((((((....))))))	-40.6 kcal/mol	54.4 °C
GATCCTCAAAGGATC ((((((...))))))	-32.1 kcal/mol	50.6 °C

Sequence	folding enthalpy [1]	Tm [2]
GATCCTCAACAGGATC ((((((....))))))	-37.2 kcal/mol	48.7 °C
GATCCTCACAGGATC ((((((...))))))	-27.2 kcal/mol	54 °C
GATCCTCAGCAGGATC ((((((....))))))	-33.2 kcal/mol	48.8 °C
GATCCTCATCAGGATC ((((((....))))))	-37 kcal/mol	49.7 °C
GATCCTCCATAGGATC ((((((....))))))	-33.5 kcal/mol	51.1 °C
GATCCTCCTAGGATC ((((((...))))))	-39.2 kcal/mol	54 °C
GATCCTCCTTAGGATC ((((((....))))))	-36.8 kcal/mol	50.9 °C
GATCCTCGAAAGGATC ((((((....))))))	-37.2 kcal/mol	50.4 °C
GATCCTCGAGAGGATC ((((((....))))))	-42.7 kcal/mol	56.8 °C
GATCCTCGCGAGGATC ((((((....))))))	-43.4 kcal/mol	60.4 °C
GATCCTCGGTAGGATC ((((((....))))))	-26.9 kcal/mol	50.9 °C
GATCCTCGTAAGGATC ((((((....))))))	-35.3 kcal/mol	54.5 °C
GATCCTCGTGAGGATC ((((((....))))))	-36.6 kcal/mol	61.5 °C
GATCCTCTATAGGATC ((((((....))))))	-40.8 kcal/mol	51.9 °C
GATCCTCTGTAGGATC ((((((....))))))	-36.2 kcal/mol	51.8 °C
GATCCTCTTTAGGATC ((((((....))))))	-46.6 kcal/mol	52 °C
GATCCTGAGTAGGATC ((((((....))))))	-37.9 kcal/mol	50.9 °C
GATCCTGATTAGGATC ((((((....))))))	-40.4 kcal/mol	51.3 °C
GATCCTGCTAGGATC ((((((...))))))	-34 kcal/mol	54.8 °C
GATCCTGGAAACAGGATC (((((((....)))))))	-44.4 kcal/mol	61.7 °C
GATCCTGGAAACAGGGTC ((.((((....)))).))	-32.9 kcal/mol	50.8 °C
GATCCTGGCCAGGATC ((((((....))))))	-47.6 kcal/mol	61.3 °C
GATCCTGGCTAGGATC ((((((....))))))	-38.3 kcal/mol	57.5 °C
GATCCTGGTAAGGATC ((((((....))))))	-41.8 kcal/mol	65.8 °C
